Source: PubChem BioAssay
Only some compounds are listed: those with a hit (about 4.2% of all), similar ones and a draw of the others.
ANO1 block – mouse TMEM16A channel inhibition, primary screen | Q8BHY3 | HEK293 TMEM16A/YFP iodide influx fluorescence, ionomycin | normalized B-score (activity score, 25-100; higher = stronger inhibition) at 10 µM | hit rate 1.2% among 310,000;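 active = ratio plate-corrected score three or more library SD toward inhibition, starting fluorescence score within five deviations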;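 note: score derived from kinetic fluorescence span divided by baseline fluorescence per well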
Target sequence (Q8BHY3 whole entry, looked up): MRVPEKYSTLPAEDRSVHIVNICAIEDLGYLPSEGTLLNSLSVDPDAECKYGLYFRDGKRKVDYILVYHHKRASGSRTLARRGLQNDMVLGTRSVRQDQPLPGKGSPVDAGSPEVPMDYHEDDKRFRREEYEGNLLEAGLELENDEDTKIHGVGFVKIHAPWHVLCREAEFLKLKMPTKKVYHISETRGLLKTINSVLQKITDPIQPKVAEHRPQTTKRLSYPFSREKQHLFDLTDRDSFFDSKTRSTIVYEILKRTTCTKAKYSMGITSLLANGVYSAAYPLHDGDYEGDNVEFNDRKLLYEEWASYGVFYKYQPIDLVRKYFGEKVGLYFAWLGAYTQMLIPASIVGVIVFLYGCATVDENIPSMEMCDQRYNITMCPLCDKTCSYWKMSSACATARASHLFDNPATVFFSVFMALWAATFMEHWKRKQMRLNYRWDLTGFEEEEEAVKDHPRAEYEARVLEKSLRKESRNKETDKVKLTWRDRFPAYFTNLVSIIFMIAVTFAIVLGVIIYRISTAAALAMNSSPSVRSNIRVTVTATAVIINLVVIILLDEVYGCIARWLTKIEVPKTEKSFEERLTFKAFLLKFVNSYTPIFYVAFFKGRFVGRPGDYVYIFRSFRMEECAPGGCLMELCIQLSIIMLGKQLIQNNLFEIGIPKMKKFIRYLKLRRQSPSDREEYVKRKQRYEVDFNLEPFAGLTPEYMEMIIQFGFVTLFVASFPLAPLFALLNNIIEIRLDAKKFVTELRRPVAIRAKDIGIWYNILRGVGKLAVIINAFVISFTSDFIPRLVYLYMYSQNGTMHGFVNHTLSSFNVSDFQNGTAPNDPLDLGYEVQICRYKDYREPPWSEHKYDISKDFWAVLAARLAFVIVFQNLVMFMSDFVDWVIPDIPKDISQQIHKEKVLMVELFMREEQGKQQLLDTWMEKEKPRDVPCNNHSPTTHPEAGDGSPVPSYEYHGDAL
Lipid droplet – modulators of hepatic lipid droplet formation; AML12 mouse hepatocytes, oleate lipid droplets, BODIPY imaging; inhibition, % at 6.5 µM; hit rate 0.4% among 240,000;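 active = lipid droplet intensity inhibited by at least 50%, with more than 500 cells counted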
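material = mouse AML12 hepatocyte cell line, fixed after treatment | also added = 100 µM oleic acid challenge | doses = compound at 6.5 µM only | schedule = overnight exposure | technique = Image-based BODIPY and DAPI two-channel analysis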
XBP1 UPR activ – adaptive UPR (XBP1) activation; CHO-XBP1 luciferase reporter, IRE1-XBP1 UPR activation, luminescence; percent of tunicamycin response, DMSO as zero; hit rate 0.33% among 330,000; activation, % at 20 µM;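 active = versus positive control, 20 µM dose yields 30% or more activation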;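 note: 100% = tunicamycin at 10 µg/mL and 0% = DMSO only wells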
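assay system = CHO-XBP1 luciferase reporter cells | amount = 1000 cells/well | buffer or medium = F12 plus 10% FBS | compound dosing = single point, 20 µM final compound, 1% DMSO | incubation = 16-18 h cell attachment at 37 °C, then 6 h compound exposure | detection = Steady-Glo luminescence read | controls = tunicamycin 10 µg/mL and vehicle-only wells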
ANO1 activ – mouse TMEM16A channel activation, primary screen; AID 623877; HEK293 TMEM16A/YFP-H148Q/I152L, iodide quench fluorescence; hits give low values; hit rate 0.3% among 340,000; B-score at 10 µM; Q8BHY3;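 active = fluorescence-ratio B-score plate-corrected deviation score at least 3 library SD below zero, with starting fluorescence score within 5 deviations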;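 note: channel opened by trigger with iodide after compound preincubation; score built on the fluorescence ratio of max minus min over baseline; more negative score means more quench and so TMEM16A activation or potentiation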
CHOP inhibitor – inhibitors of CHOP induction in ER stress response. hit rate 3.8% among 220,000. CHO-K1 CHOP-promoter luciferase, tunicamycin-induced, 15-18 h. inhibition, % at 10 µM;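 active = compounds that reduced the stress-induced luciferase reporter signal by more than about 70% of percent inhibition, limit read from the data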;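 note: 0% = tunicamycin plus vehicle and 100% = wells without tunicamycin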
CHOP UPR activ – apoptotic UPR (CHOP) activation | CHO-CHOP luciferase reporter, luminescence; percent of tunicamycin response over DMSO baseline | hit rate 0.34% among 330,000 | AID 449763 | activation, % at 10 µM;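 active = at 10 µM dose, activation of 40% or more, normalized to positive control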;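 note: 100% = tunicamycin at 10 µg/mL and 0% = DMSO alone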
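Test system: CHO-CHOP cells, stable luciferase reporter of PERK-eIF2a-CHOP signalling | Quantity: 500 CHO-CHOP cells per well | Buffer or medium: F12 plus 10% serum | Compound dosing: 10 µM single point, 0.5% DMSO | Schedule: 6 h compound treatment, 37 °C | Signal: Luciferase luminescence | Control set: Tunicamycin high control, DMSO low control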
TMEM16A reconf – re-confirmation of mouse TMEM16A chloride channel inhibitors. HEK293 TMEM16A/YFP-H148Q, iodide quench fluorescence; ionomycin added to raise cell calcium. shares compounds with ANO1 block. AID 652189. inhibition, % at 10 µM. hit rate 39% among 2,300;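 active = mean duplicate percent inhibition, scaled so buffer wells are 0 and the reference blocker 100, over three buffer SD above buffer mean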
TMEM16A Ca cntr – alters calcium mobilization in TMEM16A HEK293 cells, counter-screen. shares compounds with ANO1 block. TMEM16A/YFP HEK293, Fluo4 calcium mobilization. calcium response (% of ionomycin), % at 10 µM. hit rate 2% among 2,300. AID 652231;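 active = duplicate-averaged calcium signal over 20% of the ionomycin maximum, relative to buffer baseline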;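 note: each well's signal is peak minus trough fluorescence divided by its pre-addition baseline; 0% = buffer wells and 100% = ionomycin wells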
Parental YFP cnt – counter-screen for TMEM16A inhibitors: effect in parental YFP-HEK293 cells. 2,300 tested, under 10 active. iodide YFP quench, ionomycin. YFP ratio F(max-min)/F0 at 10 µM. AID 652233. shares compounds with ANO1 block;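 active = yellow fluorescent protein signal ratio exceeding the buffer control mean by over 5 SD of those controls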;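 note: ratio is mean of duplicate wells from kinetic YFP trace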
ClC-1 rat inh – rat ClC-1 inhibition, TMEM16A specificity screen; shares compounds with ANO1 block; CHO ClC-1-YFP, iodide influx fluorescence quench; iodide control reads 0, buffer control 100; ratio percent, % at 10 µM; 2,300 tested, under 10 active; AID 652236;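 active = duplicate-mean ratio percent above the mean of iodide-only control wells, which defines zero, plus 5 of their SD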;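 note: higher percent means stronger block of ClC-1 iodide influx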
Numbers without * were called inactive.

How did CCc1nc(SCC(=O)c2cccs2)c2oc3ccccc3c2n1 do in these assays?
ANO1 block: 100*; XBP1 UPR activ: 7; ANO1 activ: inactive; CHOP inhibitor: 14; CHOP UPR activ: 4; TMEM16A reconf: inactive; TMEM16A Ca cntr: inactive; Parental YFP cnt: -1.1; ClC-1 rat inh: -12

What do the screens show for `COCc1cc(CN2CCCC2)c(O)c2ncccc12`?
ANO1 block: inactive; XBP1 UPR activ: 2; ANO1 activ: inactive; CHOP UPR activ: -1

How did CCc1ccc(CNC(=O)CCCn2c(=O)c3cccn3c3cccnc32)cc1 do in these assays?
ANO1 block: inactive; Lipid droplet: 3; XBP1 UPR activ: 5; ANO1 activ: inactive; CHOP UPR activ: 5

What do the screens show for `O=C(NCc1cccc(C(F)(F)F)c1)C1CCCN(c2ncccn2)C1` (stereo not given)?
ANO1 block: inactive; XBP1 UPR activ: -2; ANO1 activ: inactive; CHOP inhibitor: 3; CHOP UPR activ: 0

Results for CCC(O)C1CCN(C(=O)c2cc(COc3ccc4ncccc4c3)on2)CC1 (stereo not given) ?
ANO1 block: 100*; Lipid droplet: -7; XBP1 UPR activ: -3; ANO1 activ: inactive; CHOP inhibitor: 66; CHOP UPR activ: 2; TMEM16A reconf: inactive; TMEM16A Ca cntr: inactive; Parental YFP cnt: -1.1; ClC-1 rat inh: -20

Results for CN(CCOc1ccc(Cl)c(Cl)c1)Cc1ccccc1 ?
ANO1 block: inactive; Lipid droplet: 0; XBP1 UPR activ: -1; ANO1 activ: inactive; CHOP UPR activ: 4

How did CCN(Cc1ccccc1)c1ccccc1 do in these assays?
ANO1 activ: inactive

How did Cc1ccc(NC(=O)CN2C(=O)COc3ccc(C)cc32)nc1 do in these assays?
ANO1 block: 25*; XBP1 UPR activ: -3; ANO1 activ: inactive; CHOP inhibitor: 36; CHOP UPR activ: -2; TMEM16A reconf: inactive; TMEM16A Ca cntr: inactive; Parental YFP cnt: -0.89; ClC-1 rat inh: -18

What do the screens show for `C=CCc1ccc(OCCOCCOc2ccccc2[N+](=O)[O-])c(OC)c1`?
ANO1 block: 100*; XBP1 UPR activ: -3; ANO1 activ: inactive; CHOP inhibitor: 12; CHOP UPR activ: -1; TMEM16A reconf: inactive; TMEM16A Ca cntr: inactive; Parental YFP cnt: -1.1; ClC-1 rat inh: -11

What do the screens show for `Nc1cc(-c2cccc(F)c2)nn1S(=O)(=O)c1cccc2nsnc12`?
ANO1 block: inactive; Lipid droplet: -14; XBP1 UPR activ: 0; ANO1 activ: inactive; CHOP inhibitor: 5; CHOP UPR activ: -1

Results for O=C(c1cnn2c1NC(c1ccco1)CC2C(F)(F)F)N1CCN(c2cccc(Cl)c2)CC1 (stereo not given) ?
ANO1 block: 25*; Lipid droplet: -8; XBP1 UPR activ: -4; ANO1 activ: inactive; CHOP inhibitor: 66; CHOP UPR activ: -2; TMEM16A reconf: inactive; TMEM16A Ca cntr: inactive; Parental YFP cnt: -0.95; ClC-1 rat inh: -5
